Test [1] is filed under the species Mus musculus. Nature of the test: Anticonvulsant activity expressed as log(1/EDMES(2.5)) in MES assay on mice that responded a score of 2.5. The class given is functional. The gist of the method:
(§1)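 Male Swiss albino mice ([…]), pre-screened by passing a 5 min rotorod test. Compound in DMSO given ip, starting at 100 mg/kg, later doses raised or lowered to complete the dose-activity profile. After 30 min, 45 mA ([…]) for 0.2 s via auricular electrodes. Seizure scored 1 (no protection) to 4 (full), averaged over 5-6 mice per dose. Effective dose taken as the dose giving a score of 2.5; log value used for QSAR.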

For test [2], the species on record is Mus musculus. Nature of the test: Anticonvulsant activity measured as effective dose required to produce a response score of 2.5 in MES assay on mice. The class given is functional. The gist of the method:
as §1

As for `O=C1NC(=O)/C(=C/c2ccc(-c3ccccc3)cc2)N1`, the “Log 1/EDMES(2.5)” value in test [1] is given as -2.3. Also, in test [2], the “EDMES(2.5)” value was >200 mg/kg.
For `O=C1NC(=O)/C(=C/c2ccc(C(F)(F)F)cc2)N1`, in that order: -1.81 and 64 mg/kg.
For `Cc1cccc(/C=C2\NC(=O)NC2=O)c1`, in that order: -1.87 and 74 mg/kg.
In the same order, the values of `CN(C)c1ccc(/C=C2\NC(=O)NC2=O)cc1` are -2.3 and >200 mg/kg.
As for `COc1ccccc1/C=C1\NC(=O)NC1=O`, in test [1], the “Log 1/EDMES(2.5)” value was -1.92. Moreover, the “EDMES(2.5)” value in test [2] stood at 84 mg/kg.
In the same order, the values of `CC(C)(C)c1ccc(/C=C2\NC(=O)NC2=O)cc1` are -2.3 and >200 mg/kg.
For `O=C1NC(=O)/C(=C/C2CCCCC2)N1`, in that order: -2.19 and 156 mg/kg.
In the same order, the values of `Cc1ccc(/C=C2\NC(=O)NC2=O)cc1` are -2.3 and >200 mg/kg.
As for `O=C1NC(=O)/C(=C/c2ccccc2F)N1`, the “Log 1/EDMES(2.5)” value in test [1] is reported as -2.3. Also, the “EDMES(2.5)” value in test [2] is >200 mg/kg.
In the same order, the values of `O=C1NC(=O)/C(=C/c2ccccn2)N1` are -2.15 and 141 mg/kg.
For `CCCCOc1ccc(/C=C2\NC(=O)NC2=O)cc1`, in that order: -2.3 and >200 mg/kg.
With `O=C1NC(=O)/C(=C/c2cccc3ccccc23)N1`, the “Log 1/EDMES(2.5)” value in test [1] is -2.3. Further, the “EDMES(2.5)” value in test [2] is >200 mg/kg.
In the same order, the values of `O=C1NC(=O)/C(=C\c2c(Cl)cccc2Cl)N1` are -1.86 and 72 mg/kg.
Consider `CC(C)c1ccc(/C=C2\NC(=O)NC2=O)cc1`, for which the “Log 1/EDMES(2.5)” value in test [1] was -1.9. The “EDMES(2.5)” value in test [2] was determined as 80 mg/kg.
In the same order, the values of `O=C1NC(=O)/C(=C/c2ccc(Cl)cc2Cl)N1` are -2.3 and >200 mg/kg.
In the same order, the values of `O=C1NC(=O)/C(=C/c2cccc([N+](=O)[O-])c2)N1` are -2.3 and >200 mg/kg.
In the same order, the values of `O=C1NC(=O)/C(=C/c2ccc(Cl)cc2)N1` are -2.3 and >200 mg/kg.
Take `O=C1NC(=O)/C(=C/c2ccc(F)cc2)N1`: the “Log 1/EDMES(2.5)” value in test [1] is given as -2.3. The “EDMES(2.5)” value in test [2] was >200 mg/kg.
In the same order, the values of `Cc1ccc(/C=C2\NC(=O)NC2=O)c(C)c1` are -1.59 and 39 mg/kg.
In the same order, the values of `Cc1cc(C)c(/C=C2/NC(=O)NC2=O)c(C)c1` are -1.45 and 28 mg/kg.
For the compound `O=C1NC(=O)/C(=C/c2cccc(C(F)(F)F)c2)N1`, the “Log 1/EDMES(2.5)” value in test [1] is -2.06. For the same compound, the “EDMES(2.5)” value in test [2] was 115 mg/kg.
For `O=C1NC(=O)/C(=C/c2ccccc2OCc2ccccc2)N1`, in that order: -2.3 and >200 mg/kg.
On to `CCCCc1ccc(/C=C2\NC(=O)NC2=O)cc1`, for which the “Log 1/EDMES(2.5)” value in test [1] was -2.08. Further, the “EDMES(2.5)” value in test [2] is 121 mg/kg.
For `CCc1ccc(/C=C2\NC(=O)NC2=O)cc1`, in that order: -1.87 and 74 mg/kg.
For `COc1cccc(/C=C2\NC(=O)NC2=O)c1`, in that order: -2.3 and >200 mg/kg.
For `COc1ccc(/C=C2\NC(=O)NC2=O)cc1`, in that order: -2.3 and >200 mg/kg.
Turning to `O=C1NC(=O)/C(=C/c2ccc3ccccc3c2)N1`, in test [1], the “Log 1/EDMES(2.5)” value is on record as -2.3. The “EDMES(2.5)” value in test [2] is >200 mg/kg.
Regarding `O=C1NC(=O)/C(=C/c2ccc([N+](=O)[O-])cc2)N1`, the “Log 1/EDMES(2.5)” value in test [1] is reported as -2.3. Besides, the “EDMES(2.5)” value in test [2] is >200 mg/kg.
In the same order, the values of `O=C1NC(=O)/C(=C/c2c[nH]c3ccccc23)N1` are -2.3 and >200 mg/kg.
In the same order, the values of `CCCOc1ccc(/C=C2\NC(=O)NC2=O)cc1` are -1.89 and 77 mg/kg.
For `O=C1NC(=O)/C(=C/c2cccc(Oc3ccccc3)c2)N1`, in that order: -2.3 and >200 mg/kg.
As to `O=C1NC(=O)/C(=C/c2ccco2)N1`, the “Log 1/EDMES(2.5)” value in test [1] was -2.22. For the same compound, in test [2], the “EDMES(2.5)” value came out at 167 mg/kg.
In the case of `Cc1ccccc1/C=C1\NC(=O)NC1=O`, in test [1], the “Log 1/EDMES(2.5)” value is -1.77. In test [2], the “EDMES(2.5)” value is 59 mg/kg.
In the same order, the values of `O=C1NC(=O)/C(=C/c2ccccc2)N1` are -2.1 and 125 mg/kg.
For `O=C1NC(=O)/C(=C/c2cccc(Cl)c2)N1`, in that order: -1.91 and 82 mg/kg.
As to `COc1ccc(/C=C2\NC(=O)NC2=O)c(OC)c1`, the “Log 1/EDMES(2.5)” value in test [1] was -2.24. For the same compound, the “EDMES(2.5)” value in test [2] turned out to be 175 mg/kg.
In the same order, the values of `Cc1cc(C)c(/C=C2\NC(=O)NC2=O)cc1C` are -2.3 and >200 mg/kg.
In the same order, the values of `O=C1NC(=O)/C(=C/c2ccccc2C(F)(F)F)N1` are -2.3 and >200 mg/kg.
In the same order, the values of `O=C1NC(=O)/C(=C/c2cccc(O)c2)N1` are -2.3 and >200 mg/kg.
Turning to `O=C1NC(=O)/C(=C/c2cccc(Br)c2)N1`, in test [1], the “Log 1/EDMES(2.5)” value was -1.95. Besides, the “EDMES(2.5)” value in test [2] was 89 mg/kg.
With `O=C1NC(=O)/C(=C/c2ccccc2Br)N1`, the “Log 1/EDMES(2.5)” value in test [1] is listed as -2.3. Also, the “EDMES(2.5)” value in test [2] is >200 mg/kg.
In the same order, the values of `O=C1NC(=O)/C(=C/c2ccccc2Cl)N1` are -2.3 and 198 mg/kg.
For `O=C1NC(=O)/C(=C/c2ccc3[nH]c4ccccc4c3c2)N1`, in that order: -2.3 and >200 mg/kg.
For `O=C1NC(=O)/C(=C/c2ccc(OCc3ccccc3)cc2)N1`, in that order: -2.2 and 157 mg/kg.
On to `O=C1NC(=O)/C(=C/c2ccccc2O)N1`, for which, in test [1], the “Log 1/EDMES(2.5)” value is listed as -2.3. For the same compound, the “EDMES(2.5)” value in test [2] is >200 mg/kg.
In the same order, the values of `O=C1NC(=O)/C(=C/c2cccc(F)c2)N1` are -2.24 and 172 mg/kg.
In the same order, the values of `O=C1NC(=O)/C(=C/c2ccc(F)c(F)c2)N1` are -2.08 and 121 mg/kg.
In the same order, the values of `CCOc1ccccc1/C=C1\NC(=O)NC1=O` are -2.3 and >200 mg/kg.
Take `CCN(CC)c1ccc(/C=C2\NC(=O)NC2=O)cc1`: the “Log 1/EDMES(2.5)” value in test [1] was -2.3. The “EDMES(2.5)” value in test [2] was >200 mg/kg.
For `CCOc1ccc(/C=C2\NC(=O)NC2=O)cc1`, in that order: -2.03 and 107 mg/kg.
In the same order, the values of `O=C1NC(=O)/C(=C/c2cccs2)N1` are -2.3 and >200 mg/kg.
In the same order, the values of `N#Cc1ccc(/C=C2\NC(=O)NC2=O)cc1` are -2.3 and >200 mg/kg.
Regarding `O=C1NC(=O)/C(=C/c2ccc(Br)cc2)N1`, the “Log 1/EDMES(2.5)” value in test [1] is reported as -2.3. The “EDMES(2.5)” value in test [2] is >200 mg/kg.
For `O=C1NC(=O)/C(=C/c2ccc(O)cc2)N1` [4-HYDROXYPHENYLMETHYLENE HYDANTOIN], in that order: -2.3 and >200 mg/kg.
In the case of `O=C1NC(=O)C(c2ccccc2)(c2ccccc2)N1` [PHENYTOIN], the “Log 1/EDMES(2.5)” value in test [1] is -1.48. Further, the “EDMES(2.5)” value in test [2] came out at 30 mg/kg.

These data come from ChEMBL document CHEMBL1149103, “Anticonvulsant activity of phenylmethylenehydantoins: a structure-activity relationship study” (2004).
